DNMT1 inh = blocks human DNA methyltransferase DNMT1. DNMT1 molecular beacon, Hinp1I cleavage, fluorescence. 360,000 tested, 0.83% active. AID 588458. P26358. inhibition (reported as % activation of signal), % at 10 µM; in the data active means inhibition above about 50%
STEP inh = STEP (human) phosphatase inhibition; AID 588621; recombinant STEP, OMFP fluorogenic substrate, fluorescence; 360,000 tested, 0.25% active; inhibition, % at 20 µM;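 active means inhibition at 20 µM, scaled per plate between control wells, above about 37%, limit read from the data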
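System: STEP (striatal-enriched tyrosine phosphatase) enzyme, cell-free; medium: Bis-Tris pH 6.0 buffer with DTT, detergent; dosing: 20 µM, 1% DMSO; times: reaction 20 min, ambient temperature; detection: fluorescence, 480/540 nm; read-out basis: normalized % inhibition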
SUMO1 PPI mod = SUMO1-SIM interaction modulation; P63165; inhibition, % at 20 µM; AID 602429; SUMO1 binding to a labelled peptide, TR-FRET, 1 h; 360,000 tested, 0.33% active; in the data active means inhibition above about 37%
Target sequence (P63165 whole entry, looked up): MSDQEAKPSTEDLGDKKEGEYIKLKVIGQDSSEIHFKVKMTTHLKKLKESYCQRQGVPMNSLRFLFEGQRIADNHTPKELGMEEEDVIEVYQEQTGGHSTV
UBC9 SUMO inh = blocks human SUMOylation mediated by UBC9; 290,000 tested, 0.36% active; AID 2006; HTRF SUMOylation assay, SAE1/SAE2 + UBC9, in vitro; P63279; inhibition, % at 35 µM; in the data active means inhibition above about 50%, passing the limit was not always enough; inconclusive means no clear call, values can overlap the other calls
Target sequence (P63279 whole entry, looked up): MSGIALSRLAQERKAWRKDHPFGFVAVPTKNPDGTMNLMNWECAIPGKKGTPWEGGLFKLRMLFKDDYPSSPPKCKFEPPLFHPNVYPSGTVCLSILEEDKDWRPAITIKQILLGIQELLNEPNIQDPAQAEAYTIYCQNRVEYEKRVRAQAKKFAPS
Scp1 inh = blocks human Scp-1 phosphatase activity; Recombinant Scp1, phosphopeptide, malachite green phosphate absorbance; inhibition, % at 20 µM; 340,000 tested, 0.88% active;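 active means inhibition above about 50% at 20 µM, limit read from the data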
Target sequence (Q9GZU7 76-261 limits assumed): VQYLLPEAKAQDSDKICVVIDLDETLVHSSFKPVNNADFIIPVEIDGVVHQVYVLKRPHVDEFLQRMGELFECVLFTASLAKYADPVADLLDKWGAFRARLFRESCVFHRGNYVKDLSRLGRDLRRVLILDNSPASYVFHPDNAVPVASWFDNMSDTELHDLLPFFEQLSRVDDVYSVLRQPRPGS
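Material: truncated SCP-1 phosphatase (76-261aa) / Buffer or medium: 50 mM Tris acetate pH 5.5, 0.005% Tween-20, 10 mM MgCl2 / Compound dosing: one concentration, 20 µM, with 1.0% DMSO / Incubation: 45 min room-temperature reaction, 5 min colour, 30 min stabiliser / Detection: colorimetric free-phosphate detection, absorbance 630 nm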
LMPTP inh = blocks human LMPTP phosphatase; P24666; inhibition, % at 20 µM; recombinant LMPTP-A, OMFP fluorogenic substrate, fluorescence intensity; 360,000 tested, 0.22% active;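 active means compounds that cut the enzyme signal by at least half of the control window in the single-dose screen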
Target sequence (P24666 whole entry, looked up): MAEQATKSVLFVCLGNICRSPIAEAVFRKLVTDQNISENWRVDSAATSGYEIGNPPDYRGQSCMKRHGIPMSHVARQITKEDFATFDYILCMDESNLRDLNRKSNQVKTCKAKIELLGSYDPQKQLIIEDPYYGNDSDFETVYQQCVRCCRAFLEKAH
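Test system – LMPTP-A enzyme · Amount – LMPTP-A at 0.625 nM final in the reaction · Buffer or medium – Bis-Tris pH 6.0, DTT, detergent · Reagent – OMFP 400 µM · Doses – single 20 µM dose · Schedule – reaction 50 min, room temperature, dark · Detection – fluorescence intensity of OMFP turnover product · Evaluation – percent inhibition versus substrate-only and uninhibited controls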
DNMT1 interf DR = beacon fluorescence artifact, dose response counter-screen; 200 tested, under 10 active; shares compounds with DNMT1 inh; IC50, µM; AID 602382; molecular beacon fluorescence, spectral interference counter-screen; call rule not given here
DNMT1 inh conf = confirmation of human DNMT1 inhibitors | shares compounds with DNMT1 inh | DNMT1 molecular beacon HinP1I cleavage, fluorescence | inhibition, % at 10 µM | 2,300 tested, 8% active;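 active means average inhibition of at least 30% in the single-concentration confirmation test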
DNMT1 interf = shows spectral interference in the DNMT1 beacon assay | shares compounds with DNMT1 inh | DNMT1 molecular beacon spectral interference counterscreen, fluorescence 485/520 | activation (fluorescence interference), % at 10 µM | 2,300 tested, 1% active | AID 602387;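 active means activation of at least 30% at 10 µM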;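 further: DNMT1 catalytic domain with a HinP1I cleavage step and a FAM/dabcyl DNA beacon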
Numbers stand for hits; . = inactive; ? = inconclusive; / = no result shown. This is a sample that favours compounds with a hit; in the whole collection about 1.9% have one here.

SMILES	DNMT1 inh	STEP inh	SUMO1 PPI mod	UBC9 SUMO inh	Scp1 inh	LMPTP inh	DNMT1 inh conf	DNMT1 interf	others
C=CCOC(=O)c1cc(-c2ccc(/C=C3\C(=O)NC(=O)C(C#N)=C3C)o2)ccc1Cl	105.2	.	43.4	.	87.0	.	97.3	.	DNMT1 interf DR=.
CCOc1ccc(NC(=O)c2cccc(-n3cccc3)c2)cc1S(=O)(=O)N1CCOCC1	102.0	.	56.6	/	/	.	80.7	.	DNMT1 interf DR=.
O=c1nc(Nc2ccccc2)sc2ccc([N+](=O)[O-])cc12	56.6	.	.	.	.	.	.	.
Cc1cc(Nc2ccc3c(c2)OCCO3)c2cccc(C)c2n1	.	.	.	.	.	.	/	/
O=c1c2c([nH]c3ccccc13)C(=C1CCCC1)CC2	92	.	.	.	.	59	.	.
O=C(CSc1nnnn1-c1cccc2ccccc12)NC(C(=O)O)(c1ccccc1)c1ccccc1	.	.	.	.	.	.	/	/
COc1ccc2cc3c(N)nn(C(=O)Cc4ccc(Cl)cc4)c3nc2c1	69.5	.	.	.	.	.	.	.
CCOc1ccc(C(=O)Nc2ccc(S(=O)(=O)N3CCOCC3)cc2)cc1OCC	.	.	.	.	.	.	/	/
COc1cc(/C=C/C=C2/CC/C(=C/C=C/c3ccc(O)c(OC)c3)C2=O)ccc1O	90.3	.	.	/	.	.	.	.	DNMT1 interf DR=.
O=C(Nc1cc2nn(-c3ccccc3)nc2cc1Cl)c1ccco1	75	.	.	.	.	.	.	.
COC(=O)C1=COC(OC2OC(CO)C(O)C(O)C2O)C2C(C)CC(=O)C12 (stereo not drawn)	74	.	.	/	/	.	.	.
COc1ccc(-c2cc(NC=O)c3ncc(-c4cnn(C)c4)n3c2)cc1	.	.	.	/	/	.	/	/
CCS(=O)(=O)N1Cc2ccccc2CC1C(=O)N1CCN(c2cccc(C)c2C)CC1 (stereo not drawn)	64.8	.	.	.	.	.	.	.
Cc1c(C(=O)O)cccc1[N+](=O)[O-]	.	.	.	/	.	.	/	/
Clc1ccc2nc(-c3ccco3)c(Cc3ccccc3)n2c1	64	.	.	/	/	.	.	.
Cc1ccc(C)n1-c1sc2c(c1C(=O)O)CCCC2	97	.	.	.	.	.	.	.
Cc1nn(C)c(C)c1NC(=O)CSc1nc(Cc2ccccc2)nc2c1cnn2-c1ccccc1	50.6	.	.	/	.	.	.	.
O=C(CCN1C(=O)c2ccccc2C1=O)NC(=S)Nc1ccccc1Cl	.	.	.	.	.	.	/	/
Cc1cccc(N=C2NC(=O)/C(=C/C=C/c3ccco3)S2)c1C	94.1	.	40.2	58.3	65.9	.	.	.
CC(Oc1ccccc1F)C(=O)NNC(=O)c1ccc(F)c(S(=O)(=O)N2CCOCC2)c1 (stereo not drawn)	.	.	.	.	.	.	/	/
Cc1cc(C(=O)N2CCN(c3ncccn3)CC2)nn1C	.	.	.	.	.	.	/	/
CCN(CC)C(=O)C1CCCN(C(=O)c2cc(COc3cccc(OC)c3)on2)C1 (stereo not drawn)	.	.	.	.	.	.	/	/
CCCSc1nnc(NC(=O)CSc2nc3[nH]c(=O)cc(O)c3s2)s1	.	.	.	/	.	.	/	/
COC(=O)COc1ccc(/C=C2/SC(=O)N(CC(=O)N3CCCC3)C2=O)cc1Br	.	.	.	.	.	.	/	/
CCOc1ccc2ccccc2c1CNc1nnnn1CC	92.2	.	.	.	.	.	.	.
SMILES	DNMT1 inh	STEP inh	SUMO1 PPI mod	UBC9 SUMO inh	Scp1 inh	LMPTP inh	DNMT1 inh conf	DNMT1 interf	others
COc1cc(/C=C(/C#N)c2nc3ccccc3[nH]2)ccc1OCC(=O)Nc1ccccc1C	52	.	.	?	.	.	.	.
Cc1cccc(N2CC(C(=O)Nc3nnc(SCC(=O)Nc4nccs4)s3)CC2=O)c1 (stereo not drawn)	53.2	.	.	.	.	.	.	.
O=[N+]([O-])c1ccc(O)c(C=Nc2cccc3ccccc23)c1	.	.	.	.	.	.	/	/
CC(CCc1ccccc1)NC(=O)CCNS(=O)(=O)c1ccccc1 (stereo not drawn)	.	.	.	/	.	.	/	/
CCOC(=O)COc1cc(-n2c(=S)[nH]c3cc(OC)c(OC)cc3c2=O)c(Cl)cc1Cl	.	.	.	.	.	.	/	/
CC1(C)CC2(CCCN(CC(O)(c3ccccc3)c3ccccc3)C2)CCO1 (stereo not drawn)	93.6	.	.	.	.	.	.	.
CC1(OC(=O)CCc2ccccc2)C(=O)C=C2C=C3CCCN3C=C2C1=O (stereo not drawn)	77	.	.	.	.	.	.	.
NC1=NC[C@H](Cc2ccc(O)cc2)N1CCc1cc(C(F)(F)F)cc(C(F)(F)F)c1	.	.	.	.	.	.	/	/
CC1=C(C(=O)Nc2ccccc2)C(c2ccc(C)o2)n2c(s/c(=C/c3ccccc3)c2=O)=N1 (stereo not drawn)	84.3	.	.	.	.	.	.	.
Cc1ccc2c3c(cccc13)-c1ccccc1C2=O	.	.	.	.	.	.	/	/
Cn1c(-c2ccccc2)cc(=O)n1-c1ccccc1	70	.	.	/	.	.	.	.
COc1cc(OC)cc(-c2noc(-c3csc([C@@H]4O[C@H](CO)[C@H](O)[C@H](O)[C@H]4O)n3)n2)c1	.	.	.	/	/	.	/	/
COc1ccc2oc(=O)c(C(=O)NCc3cccnc3)cc2c1	51	.	.	.	.	.	.	.
O=C1C(=Cc2ccco2)CCCC1=Cc1ccco1	100.1	.	.	/	66.5	.	.	.
Cc1ccc(CCNC(=O)c2cc(C)nn2-c2ccccc2)cc1	60.8	.	.	.	.	.	.	.
Cc1cc(N)nc(=O)n1C1CC(O)C(CO)O1 (stereo not drawn)	.	.	.	/	.	.	/	/
CC(C)(C)C(=O)Nc1nnc(CC(=O)NCc2ccccc2)s1	61	.	.	.	.	.	.	.
COc1ccc(NC(=O)c2cccc(Oc3ccc([N+](=O)[O-])cc3Cl)c2)cc1	.	.	.	.	.	.	/	/
Cc1ccccc1NC(=O)Nc1nc(CN)cs1	.	.	.	/	/	.	/	/
